# Compound activity from PubChem.
# Only some compounds are listed: those with a hit (about 1.4% of all), similar ones and a draw of the others.
# SUMO HTRF inh: SUMOylation inhibition. HTRF SUMOylation assay, SAE1/SAE2 + UBC9, in vitro. inhibition, % at 35 µM. 0.36% of 290,000 active. AID 2006; in the data active means inhibition above about 50%, passing the limit was not always enough
# GSTO1 inh: counter-screen for RBBP9 inhibitors: inhibitors of human GSTO1; inhibition, % at 5.96 µM; recombinant GSTO1, activity-based probe fluorescence polarization; 1.1% of 300,000 active; AID 1974;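 active means inhibition above the campaign mean inhibition plus 3 SD, cut at about 35% in these data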;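 further: 0% = GSTO1-1 with DMSO and 100% = wells lacking GSTO1-1 enzyme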
# Redox H2O2 prof: compounds producing H2O2 with reducing agent – biochemical, NIH compound library profiling, artefact control for MLSCN library redox annotation, primary screen; activation, % at 10 µM; AID 878; 0.03% of 200,000 active; DTT-dependent redox cycling H2O2, phenol red/HRP absorbance; 100% = 100 µM peroxide control, 0% = buffer;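 active means activation of at least 50% relative to the plate's high and low controls in the primary single-dose screen; inactive means activation below 50%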;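 further: compound incubated with DTT at 0.8 mM final as the reducing agent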
# Apaf-1 inh: blocks human Apaf-1 apoptosome activity; O14727; reconstituted apoptosome caspase-3 activity, DEVD-Rh110 fluorescence; inhibition, % at 20 µM; 0.71% of 330,000 active; active means inhibition of at least 40% at 20 µM;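 further: plate controls were DMSO wells for no effect and DEVD-CHO caspase inhibitor wells for full effect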
#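 Material: cell-free apoptosome with Apaf-1, procaspase-3 and caspase-9; Buffer or medium: Hepes pH 7.5 with detergent and BSA; Reagent: cytochrome c trigger plus (Z-DEVD)2-Rh110 caspase-3 substrate; Times: compound with Apaf-1, dATP, procaspase-3 30 min, then 50 min reaction, room temperature; Technique: Rh110 fluorescence intensity.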
# HKDC1 inh: blocks human hexokinase HKDC1 activity; Q2TB90; 0.16% of 340,000 active; inhibition, % at 20 µM; recombinant HKDC1, G6PDH/diaphorase resazurin coupled fluorescence; AID 493160;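 active means inhibition above about 35% when tested at 20 µM, limit read from the data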;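 further: plate controls were DMSO wells with enzyme for no effect and DMSO wells lacking enzyme for full effect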
# Target sequence (Q2TB90 whole entry, looked up): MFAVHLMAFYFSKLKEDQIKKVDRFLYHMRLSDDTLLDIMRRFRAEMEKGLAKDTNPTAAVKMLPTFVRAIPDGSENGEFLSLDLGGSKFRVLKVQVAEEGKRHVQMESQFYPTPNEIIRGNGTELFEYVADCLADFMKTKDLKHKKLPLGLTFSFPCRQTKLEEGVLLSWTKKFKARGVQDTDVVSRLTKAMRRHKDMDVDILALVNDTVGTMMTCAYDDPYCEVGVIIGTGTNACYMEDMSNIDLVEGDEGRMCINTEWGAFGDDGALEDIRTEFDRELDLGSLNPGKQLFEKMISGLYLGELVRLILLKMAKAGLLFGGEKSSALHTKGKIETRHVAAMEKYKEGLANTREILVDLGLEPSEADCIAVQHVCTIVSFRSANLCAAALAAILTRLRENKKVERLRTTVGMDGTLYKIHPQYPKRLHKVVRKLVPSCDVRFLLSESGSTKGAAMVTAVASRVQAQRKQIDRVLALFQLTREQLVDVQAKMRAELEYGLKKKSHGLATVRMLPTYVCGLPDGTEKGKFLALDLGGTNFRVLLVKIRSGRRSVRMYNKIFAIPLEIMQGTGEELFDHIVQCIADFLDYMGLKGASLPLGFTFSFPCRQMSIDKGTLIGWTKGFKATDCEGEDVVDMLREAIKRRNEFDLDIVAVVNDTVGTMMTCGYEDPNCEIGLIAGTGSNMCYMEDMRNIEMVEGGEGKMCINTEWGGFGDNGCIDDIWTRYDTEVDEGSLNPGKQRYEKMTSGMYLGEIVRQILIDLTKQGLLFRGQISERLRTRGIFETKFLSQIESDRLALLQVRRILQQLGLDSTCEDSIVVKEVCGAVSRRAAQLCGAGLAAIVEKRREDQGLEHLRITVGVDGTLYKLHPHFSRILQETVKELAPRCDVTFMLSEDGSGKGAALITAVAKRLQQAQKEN
#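 Assay system – recombinant HKDC1 (HK5) hexokinase enzyme, produced in-house · Input – HKDC1 at 5 µg/mL · Reagent – glucose plus 1 mM ATP as hexokinase substrates · Timing – 90 min reaction incubation at room temperature, dark · Measured by – G6PDH/diaphorase-coupled fluorescence, 1 mM NADP, 100 µM resazurin, 525/613 nm · Benchmarks – DMSO-enzyme wells negative, buffer-substituted wells positive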
# GSTO1 confirm: GSTO1 (human) inhibition, confirmation | inhibition, % at 5.96 µM | shares compounds with GSTO1 inh | 54% of 2,400 active | recombinant GSTO1, probe fluorescence polarization;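 active means inhibition above the primary screen's cutoff, its mean inhibition plus 3 SD, cut at about 35% in these data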;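 further: loss of polarization as inhibitors block binding of rhodamine sulfonate ester activity probe; 0% = GSTO1 with DMSO and 100% = wells lacking GSTO1 enzyme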
# Apaf-1 inh conf2: confirmation of Apaf-1 inhibitors | shares compounds with Apaf-1 inh | 25% of 1,800 active | AID 504614 | reconstituted apoptosome, caspase-3 DEVD-Rh110 fluorescence | inhibition, % at 20 µM;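 active means mean inhibition of at least 40% at 20 µM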;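 further: plate controls were DMSO wells for no effect and DEVD-CHO caspase inhibitor control wells for full effect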
# Rh110 quench: interferes with Rh110 fluorescence, flagging false Apaf-1 inhibitors. shares compounds with Apaf-1 inh. Rh110 fluorescence interference, quenched caspase reaction. activation (fluorescence interference), % at 20 µM. 1,800 tested, under 10 active;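 active means signal rise of 40% or more at 20 µM, treated as a fluorescence artifact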
# Fluor interf inh: Apaf-1 inhibitor counter-screen fluorescence artifact; shares compounds with Apaf-1 inh; fluorescence interference counterscreen, Apaf-1 assay format; IC50, µM; 460 tested, under 10 active; call rule not given here
# Active calls of the source: *; ? = inconclusive; · = no result shown.
SMILES,SUMO HTRF inh,GSTO1 inh,Redox H2O2 prof,Apaf-1 inh,HKDC1 inh,GSTO1 confirm,Apaf-1 inh conf2,Rh110 quench,Fluor interf inh
O=C(NC1CCCC1)c1ccc2nc(-c3ccco3)c(-c3ccco3)nc2c1,51*,63*,2,44*,28,38*,19,-2,·
Oc1ccc(NCc2cccc(OCc3ccccc3)c2)cc1,80,82*,1,91*,8,6,29,4,·
COc1cccc(C(c2c(C)[nH]n(-c3ccccc3)c2=O)c2c(C)[nH]n(-c3ccccc3)c2=O)c1O,·,65*,·,94*,3,38*,31,10,·
Nc1ccc2nn(-c3ccc(F)cc3)nc2c1,31,43*,·,88*,7,48*,24,-4,·
O=C(NCCO)c1ccc2nc(-c3ccco3)c(-c3ccco3)nc2c1,?,75*,-2,78*,17,57*,23,1,·
COc1cc2c(cc1CN1CCN(C(=O)c3cc(OC)c(OC)c(OC)c3)CC1)OCO2,2,6,·,2,4,·,·,·,·
O=C1c2ccccc2C(=O)c2c1oc(C(F)(F)F)c2C(=O)c1ccccc1,6,62*,0,79*,17,71*,85*,1,>100
Cc1cc2ncn(/N=C/c3ccc([N+](=O)[O-])s3)c2cc1C,14,15,0,·,-2,·,·,·,·
CC(C)NC(=O)COC(=O)C1CSC2(c3ccc(Br)cc3)CCC(=O)N12 (configuration not stated),-15,9,-2,-9,-7,·,·,·,·
Cn1nc(-c2ccccn2)nc2c(=O)n(C)c(=O)nc1-2,102*,97*,·,98*,29,92*,100*,-1,>100
COC(=O)CCC(=O)OC1(C)C(=O)C2=CN(CCCOC(C)C)C(c3ccc(OC)cc3)=CC2=C(Br)C1=O (configuration not stated),5,52*,·,79*,28,65*,71*,5,>100
NC(=O)C1CCCN(CC(=O)Nc2ccccc2C(=O)NC2CC2)C1 (configuration not stated),·,·,·,-9,4,·,·,·,·
COC(=O)CCC(=O)OC1(C)C(=O)C=C2C=C(C3CC3)N(CCc3ccccn3)C=C2C1=O (configuration not stated),6,43*,·,53*,19,17,38,4,·
O=C(Cn1ccc(NC(=O)OCc2ccccc2)nc1=O)NCc1ccc2[nH]ccc2c1,·,·,·,6,2,·,·,·,·
O=C(CN(c1ccccc1)S(=O)(=O)c1ccccc1[N+](=O)[O-])Nc1ccccc1C(=O)N1CCOCC1,-8,6,0,8,-2,·,·,·,·
O=C(NCCc1ccccc1C(F)(F)F)C1CCC(=O)N(CCCN2CCCC2=O)C1 (configuration not stated),10,0,·,-1,-5,·,·,·,·
CCCNc1c(NS(=O)(=O)c2ccc3c(c2)CCCC3)c(=O)oc2ccccc12,26,2,·,15,0,·,·,·,·
CC(C)=CCC/C(C)=C/CNC(=O)CC1C[C@H](C(=O)N2CCOCC2)[C@@]2(C)c3[nH]c4ccccc4c3CCN2C1=O (some centres not stated),·,·,·,31,-2,·,·,·,·
C/C(=N/NC(=O)Cc1cc(=O)[nH][nH]1)c1ccc([N+](=O)[O-])cc1,12,57*,0,55*,-7,6,8,-6,·
O=C1C(Cl)=C(NCCN2CCOCC2)C(=O)c2ccccc21,-3,42*,·,46*,2,6,47*,2,>100
